Data reported in ChEMBL document CHEMBL5352422, “Development of l-Dopa-containing diketopiperazines as blood-brain barrier shuttle” (Eur J Med Chem, 2022).
Calls of active or inactive are those of the source. No cut-off for these calls is given here.

How the values were obtained:
[1] = molecular target: T1, Nuclear factor erythroid 2-related factor 2 (Rattus norvegicus) (UniProt O54968); experiment: Induction of MPP+ induced Nrf2 nuclear translocation in rat PC12 cells at 100 nM incubated for 24 hrs by Western blot analysis; assay type: cell-based; conditions: PC-12, filed as activator
T1 sequence (whole entry): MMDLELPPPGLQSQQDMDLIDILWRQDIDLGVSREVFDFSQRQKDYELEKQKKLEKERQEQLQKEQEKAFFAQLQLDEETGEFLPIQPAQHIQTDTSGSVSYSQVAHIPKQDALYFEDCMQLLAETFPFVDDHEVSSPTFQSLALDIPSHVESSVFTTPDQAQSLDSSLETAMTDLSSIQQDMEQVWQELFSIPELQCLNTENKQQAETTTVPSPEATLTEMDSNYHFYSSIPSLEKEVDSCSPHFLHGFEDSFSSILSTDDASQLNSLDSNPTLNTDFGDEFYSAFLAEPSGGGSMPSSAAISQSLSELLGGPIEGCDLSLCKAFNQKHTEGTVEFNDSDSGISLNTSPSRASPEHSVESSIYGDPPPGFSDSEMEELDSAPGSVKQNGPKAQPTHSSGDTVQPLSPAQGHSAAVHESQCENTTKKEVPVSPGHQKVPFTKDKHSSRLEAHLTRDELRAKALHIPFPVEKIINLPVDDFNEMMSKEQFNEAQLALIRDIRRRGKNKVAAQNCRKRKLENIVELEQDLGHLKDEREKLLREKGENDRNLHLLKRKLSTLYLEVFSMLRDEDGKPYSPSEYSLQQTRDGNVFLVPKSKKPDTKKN
In short: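 PC12 cells were incubated 24 h with MPP+ (25 μM) with or without compound (100 nM). Nuclear extracts (30 μg) were run on 10% SDS-PAGE and immunoblotted for Nrf2, with histone H3 as nuclear marker and ECL detection.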

[2] = system: PC-12; experiment: Upregulation of GCLM expression in MPP+ induced rat PC-12 cells at 100 nM pretreated with compound for 24 hrs followed by MPP+ stimulation and measured after 6 hrs; assay type: functional, cell-based; conditions: time 30.0 hrs
In short: (§1)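 PC12 cells pretreated 24 h with compound, then exposed to 25 μM MPP+ for 6 h. mRNA quantified by real-time PCR (95 °C 3 min, then 40 cycles of 95 °C 10 s and 62 °C 30 s), samples in triplicate. Values normalized to β-actin, expressed as 2^-ΔΔCt with untreated cells set to 1.0. n = 3.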

[3] = system: PC-12; experiment: Upregulation of GR expression in MPP+ induced rat PC-12 cells at 100 nM pretreated with compound for 24 hrs followed by MPP+ stimulation and measured after 6 hrs; assay type: functional, cell-based; conditions: time 30.0 hrs; in short: as §1
[4] = system: PC-12; experiment: Upregulation of GSTA-2 expression in MPP+ induced rat PC-12 cells at 100 nM pretreated with compound for 24 hrs followed by MPP+ stimulation and measured after 6 hrs; assay type: functional, cell-based; conditions: time 30.0 hrs; in short: as §1
[5] = system: PC-12; experiment: Upregulation of Gpx expression in MPP+ induced rat PC-12 cells at 100 nM pretreated with compound for 24 hrs followed by MPP+ stimulation and measured after 6 hrs; assay type: functional, cell-based; conditions: time 30.0 hrs; in short: as §1

- Activity [1]: Active
SMILES: C#CCSC[C@H]1NC(=O)[C@H](Cc2ccc(OC(C)=O)c(OC(C)=O)c2)NC1=O
- Activity [2]: Active
- Activity [3]: Active
- Activity [4]: Active
- Activity [5]: Active
